Results as given in PMC8173612 (ACS Omega, 2021).
Converted amounts (≈) assume the structure as drawn. Where two headings read alike, the source gives them in different places.

Assays:
[1] = Solubility screening of selected solvents; format: physicochemical
Method in brief: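 Solvent screen in 2-propanol, tetrahydrofuran, cyclohexane and toluene. Solubility of each test compound was determined in each neat solvent at room temperature and at 0 °C. Values are reported in mg/mL.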

[2] = in deionized water, cyclohexane, petroleum ether, and hexane; cited from earlier work
[3] = solvent 2-propanol, RT (25-30 °C)
[4] = solvent cyclohexane, RT (25-30 °C)
[5] = tetrahydrofuran, 0 °C, organic solvent or mixture, thermodynamic from solid
[6] = tetrahydrofuran, organic solvent or mixture, thermodynamic from solid
[7] = toluene, 0 °C, organic solvent or mixture, thermodynamic from solid
[8] = toluene, organic solvent or mixture, thermodynamic from solid

In the case of `CC(C)OC(=O)NNC(=O)OC(C)C.O=P(c1ccccc1)(c1ccccc1)c1ccccc1` [TPPO-H2DIAD, triphenylphosphine oxide-1,2-isopropylhydrazine dicarboxylate], the solubility ([1]; solvent 2-propanol, 0 °C) is reported as 13.3 mg/mL, the solubility [1, 3] is reported as 60.4 mg/mL and the solubility ([1]; solvent cyclohexane, 0 °C) is reported as “insoluble”. The solubility [1, 4] was “insoluble”, the solubility ([1]; solvent tetrahydrofuran, 0 °C) was 61.0 mg/mL and the solubility ([1]; solvent tetrahydrofuran, RT (25-30 °C)) was 157.5 mg/mL. It also gave a solubility ([1]; solvent toluene, RT (25-30 °C)) of 23.2 mg/mL.

In the case of `O=P(c1ccccc1)(c1ccccc1)c1ccccc1` [TPPO, Triphenylphosphine oxide], the solubility ([1]; 2-propanol, 0 °C, organic solvent or mixture, thermodynamic from solid) is reported as 25.4 mg/mL (≈ 91.3 mM), the solubility ([1]; 2-propanol, organic solvent or mixture, thermodynamic from solid) is reported as 46.5 mg/mL (≈ 167 mM) and the solubility ([1]; solvent cyclohexane, 0 °C) is reported as “insoluble”. For the same molecule, the solubility [1, 4] was “insoluble”, the solubility [1, 5] was 105 mg/mL (≈ 377 mM) and the solubility [1, 6] was 170 mg/mL (≈ 610 mM). For the same molecule, the solubility [1, 7] was 42.9 mg/mL (≈ 154 mM), the solubility [1, 8] was 44.3 mg/mL (≈ 159 mM) and the solubility [2] was “almost insoluble”.

For `CC(C)(C)OC(=O)N1C[C@@H](F)C[C@H]1CON1C(=O)c2ccccc2C1=O` [compound-6, tert-Butyl (2S,4S)-2-{[(1,3-Dioxo-1,3-dihydro-2H-isoindol-2-yl)oxy]methyl}-4-fluoro-pyrrolidine-1-carboxylate], the solubility ([1]; solvent 2-propanol, 0 °C) was “insoluble”, the solubility [1, 3] was “insoluble” and the solubility ([1]; solvent cyclohexane, 0 °C) was “insoluble”. The solubility [1, 4] was “insoluble”, the solubility [1, 5] was 101 mg/mL (≈ 277 mM) and the solubility [1, 6] was 124 mg/mL (≈ 342 mM). It also gave a solubility [1, 7] of 42.1 mg/mL (≈ 116 mM) and a solubility [1, 8] of 46.7 mg/mL (≈ 128 mM).
